Experimental data taken from ChEMBL document CHEMBL3621160, “Pseudosaccharin amines as potent and selective KV1.5 blockers” (Bioorg Med Chem Lett, 2015).
pIC50: −log10 of the molar value.

How the values were obtained:
[1] = Metabolic stability in mouse liver microsomes assessed as compound remaining at 3 uM after 10 mins; type: ADME; details: read-out: Stability
Outline: (§1)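 Parent compound at 3 µM was incubated 10 min in human, rat or mouse liver microsomes with appropriate co-factors. Read-out is percent of parent remaining.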

[2] = Metabolic stability in human liver microsomes assessed as compound remaining at 3 uM after 10 mins; type: ADME; details: read-out: Stability; outline: as §1
[3] = Metabolic stability in rat liver microsomes assessed as compound remaining at 3 uM after 10 mins; type: ADME; details: read-out: Stability; outline: as §1
[4] = target: T1, Potassium voltage-gated channel subfamily A member 5 (Homo sapiens, UniProt P22460); test: Inhibition of human KV1.5 expressed in mouse L929 cells assessed as decrease in ultrarapid potassium current amplitude; type: cell-based
T1 sequence (P22460 whole entry): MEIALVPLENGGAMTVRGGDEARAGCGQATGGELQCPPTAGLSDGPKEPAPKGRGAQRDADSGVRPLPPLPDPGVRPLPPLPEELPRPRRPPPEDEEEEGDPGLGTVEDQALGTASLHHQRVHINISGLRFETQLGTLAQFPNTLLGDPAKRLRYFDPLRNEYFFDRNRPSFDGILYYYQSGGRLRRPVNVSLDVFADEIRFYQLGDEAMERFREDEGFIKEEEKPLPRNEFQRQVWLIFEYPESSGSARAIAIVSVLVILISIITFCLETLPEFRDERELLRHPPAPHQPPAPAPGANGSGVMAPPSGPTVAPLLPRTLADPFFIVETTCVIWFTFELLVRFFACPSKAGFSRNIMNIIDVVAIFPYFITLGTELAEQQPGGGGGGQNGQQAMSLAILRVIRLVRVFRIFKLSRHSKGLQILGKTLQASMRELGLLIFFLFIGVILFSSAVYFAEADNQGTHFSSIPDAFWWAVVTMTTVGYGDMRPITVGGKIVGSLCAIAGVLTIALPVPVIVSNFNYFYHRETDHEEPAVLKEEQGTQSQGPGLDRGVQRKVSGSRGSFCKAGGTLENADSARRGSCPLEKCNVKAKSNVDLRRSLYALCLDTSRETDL
Outline: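 Potassium current block was measured in mouse fibroblast L929 cells expressing human KV1.5. IC50 values are means of 2-4 experiments.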

[5] = target: T1, Potassium voltage-gated channel subfamily A member 5; test: Inhibition of human KV1.5 expressed in mouse L929 cells assessed as decrease in ultrarapid potassium current amplitude relative to control; type: cell-based; design: concentration or dose not given beside the values; details: concentration not given here
Outline: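 Potassium current block in mouse fibroblast L929 cells expressing human Kv1.5. IC50 values are means of 2-4 experiments.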

hERG (KCNH2) = hERG (KCNH2) (Homo sapiens, UniProt Q12809); test: Inhibition of human ERG at 10 uM relative to control
Chain of hERG (KCNH2) (Q12809 whole entry): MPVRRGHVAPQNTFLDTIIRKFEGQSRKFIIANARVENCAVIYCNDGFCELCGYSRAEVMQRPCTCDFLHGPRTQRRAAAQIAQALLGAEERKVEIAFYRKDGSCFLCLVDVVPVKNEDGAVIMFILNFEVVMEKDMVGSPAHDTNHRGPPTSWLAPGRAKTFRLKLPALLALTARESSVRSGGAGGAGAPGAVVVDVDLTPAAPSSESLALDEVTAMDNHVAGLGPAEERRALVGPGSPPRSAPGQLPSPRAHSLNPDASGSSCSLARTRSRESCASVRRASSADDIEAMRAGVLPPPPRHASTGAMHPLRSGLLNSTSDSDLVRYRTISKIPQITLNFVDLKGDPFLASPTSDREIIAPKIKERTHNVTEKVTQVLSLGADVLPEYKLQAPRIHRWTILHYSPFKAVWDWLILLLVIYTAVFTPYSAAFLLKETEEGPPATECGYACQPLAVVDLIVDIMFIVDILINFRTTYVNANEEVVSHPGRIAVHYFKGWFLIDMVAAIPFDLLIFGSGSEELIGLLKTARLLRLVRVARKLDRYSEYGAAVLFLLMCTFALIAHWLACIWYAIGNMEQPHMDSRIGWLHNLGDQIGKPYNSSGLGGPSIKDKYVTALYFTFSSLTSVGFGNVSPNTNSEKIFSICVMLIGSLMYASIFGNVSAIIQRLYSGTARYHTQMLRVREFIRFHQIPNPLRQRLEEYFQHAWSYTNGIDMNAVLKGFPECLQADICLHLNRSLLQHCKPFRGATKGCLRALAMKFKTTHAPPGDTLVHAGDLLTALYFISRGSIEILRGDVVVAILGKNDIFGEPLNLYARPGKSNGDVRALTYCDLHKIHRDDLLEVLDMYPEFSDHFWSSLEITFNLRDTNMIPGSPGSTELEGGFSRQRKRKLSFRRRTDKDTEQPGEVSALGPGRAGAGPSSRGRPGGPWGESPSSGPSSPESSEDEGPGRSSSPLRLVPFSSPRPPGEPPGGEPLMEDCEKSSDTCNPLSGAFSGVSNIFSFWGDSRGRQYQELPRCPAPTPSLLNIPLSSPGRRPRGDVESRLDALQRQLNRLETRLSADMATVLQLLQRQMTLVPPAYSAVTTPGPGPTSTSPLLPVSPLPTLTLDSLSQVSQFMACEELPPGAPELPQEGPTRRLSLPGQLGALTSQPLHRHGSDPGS
Outline: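 Screening panel of over 37 receptors and enzymes relevant to cardiovascular effects or toxicity. Each target was tested at a single concentration of 10 µM, with % activity reported.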

Homo sapiens [6] = organism: Homo sapiens; test: Inhibition of calcium channel (unknown origin) at 10 uM relative to control
Outline: (§2)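 Calcium (ICa) and sodium (INa) currents were measured as percent inhibition at a single concentration of 10 µM. Values are means of 2-4 experiments.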

Homo sapiens [7] = organism: Homo sapiens; test: Inhibition of sodium channel (unknown origin) at 10 uM relative to control; outline: as §2
Oryctolagus cuniculus [8] = organism: Oryctolagus cuniculus; test: Induction of […] effective refractory period prolongation in rabbit; type: functional
Outline: (§3)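 Rabbits were dosed at 0.3, 1.0 and 3.0 mg/Kg. Effective refractory period was measured in atrium and ventricle, and blood pressure was recorded. The plasma concentration giving 20% atrial ERP prolongation (EC20) was calculated.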

[9] = AUC in rat at 3.6 mg/kg, po; type: ADME, organism-based; details: in vivo
Outline: (§4)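 Rats, 3 animals per compound; values are means. Intravenous arm: intra-arterial infusion over 10 min. Oral arm: dosing by gavage. Both routes used a vehicle of 40% PEG 400, 40% water and 20% ethanol. Parameters were derived from plasma concentrations across the infusion and oral arms.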

Rattus norvegicus [10] = test: Toxicity in rat assessed as increase in blood pressure at 3 mg/kg, iv administered as infusion for 5 mins; type: organism-based; details: in vivo
Outline: (§5)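 Rats were dosed at 3 mg/Kg. QT interval on ECG, mean blood pressure (% change) and plasma concentration were measured. Values are means of 2-4 experiments.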

[11] = Cmax in rabbit at 0.3 to 3 mg/kg; type: ADME, organism-based, Oryctolagus cuniculus; details: in vivo; outline: as §3
Rattus norvegicus [12] = test: Induction of QT interval prolongation in rat at 3 mg/kg, iv administered as infusion for 5 mins by ECG analysis; type: functional
Outline: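 Rats were dosed at 3 mg/Kg. Block of IKur was read as the percent change in the ECG QT interval; mean blood pressure and plasma concentration were recorded alongside. Values are means of 2-4 experiments.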

[13] = Half life in rat at 1.6 mg/kg administered as intra-arterial infusion for 10 mins and 3.6 mg/kg, po; type: ADME, organism-based; details: in vivo; outline: as §4
[14] = Clearance in rat at 1.6 mg/kg administered as intra-arterial infusion for 10 mins and 3.6 mg/kg, po; type: ADME, organism-based; details: in vivo; outline: as §4
Oryctolagus cuniculus [15] = organism: Oryctolagus cuniculus; test: Toxicity in rabbit assessed as effect on ventricular effective refractory period; type: organism-based, Cardiac ventricle; details: in vivo; outline: as §3
[16] = Cmax in rat at 1.6 mg/kg administered as intra-arterial infusion for 10 mins and 3.6 mg/kg, po; type: ADME, organism-based; design: route oral; details: in vivo; outline: as §4
[17] = Volume of distribution at steady state in rat at 1.6 mg/kg administered as intra-arterial infusion for 10 mins and 3.6 mg/kg, po; type: ADME, organism-based; details: in vivo, read-out: Vdss; outline: as §4
[18] = Plasma concentration in rat at 3 mg/kg, iv administered as infusion for 5 mins; type: ADME, organism-based; outline: as §5
[19] = Oral bioavailability in rat at 3.6 mg/kg; type: ADME, organism-based; details: in vivo; outline: as §4
Oryctolagus cuniculus [20] = test: Toxicity in rabbit assessed as increase in blood pressure at 0.3 to 3 mg/kg; type: organism-based; details: in vivo; outline: as §3

| Compound | remaining at 10 min, 3 µM [1] | remaining at 10 min, 3 µM [2] | remaining at 10 min, 3 µM [3] | pIC50 [4] | inhibition [5] | also measured |
| --- | --- | --- | --- | --- | --- | --- |
| COc1cccc2c1C(NC[C@]1(c3ccccc3)CC[C@H](Nc3ncccn3)CC1)=NS2(=O)=O | < 1% | 6% | < 1% | 7.33 | – | – |
| COc1cccc2onc(NCC(C)(C)c3ccccc3)c12 | 11% | 7% | 13% | – | – | – |
| COc1cccc2c1C(NC[C@]1(c3ccccc3)CC[C@H](N)CC1)=NS2(=O)=O | – | – | – | < 5.00 | 5% | – |
| COc1cccc2c1C(NC[C@]1(c3ccccc3)CC[C@H](OC(=O)NS(=O)(=O)c3ccccc3)CC1)=NS2(=O)=O | – | – | – | < 5.00 | 1% | – |
| COc1cccc2c1C(NC[C@]1(c3ccccc3)CC[C@H](NC(=O)OCC(F)(F)F)CC1)=NS2(=O)=O | 48% | 95% | 57% | 7.55 | – | inhibition at 10 µM (hERG (KCNH2)): 47%; inhibition (Homo sapiens [6]): 51%; inhibition (Homo sapiens [7]): 23% |
| CCNC(=O)O[C@H]1CC[C@](CNC2=NS(=O)(=O)c3cccc(OC)c32)(c2ccccc2)CC1 | < 1% | 2% | < 1% | 7.19 | – | – |
| COc1cccc2c1C(NC[C@]1(c3ccccc3)CC[C@H](NS(N)(=O)=O)CC1)=NS2(=O)=O | – | – | – | < 5.00 | 18% | – |
| COc1cccc2c1C(NC[C@]1(c3ccccc3)CC[C@H](OC(=O)NC3CC3)CC1)=NS2(=O)=O | < 1% | 9% | 5% | 6.77 | – | – |
| COc1cccc2c1C(NC[C@]1(c3ccccc3)CC[C@H](OC(=O)Nc3ccc(N(C)C)cc3)CC1)=NS2(=O)=O | < 1% | 2% | < 1% | 7.52 | – | – |
| COc1cccc2c1C(NC[C@]1(c3ccccc3)CC[C@H](OC(=O)Nc3nnc(C4CC4)s3)CC1)=NS2(=O)=O | 66% | 75% | 70% | 7.04 | – | inhibition at 10 µM (hERG (KCNH2)): 17%; EC20 (Oryctolagus cuniculus [8]): 23000 nM; inhibition (Homo sapiens [6]): 8%; AUC [9]: 0.2 µM·h; inhibition (Homo sapiens [7]): 21%; Activity (Rattus norvegicus [10]): 19%; Cmax [11]: 23 µM; Activity (Rattus norvegicus [12]): 23%; half-life [13]: 2.3 h; clearance [14]: 6.8 mL/min/kg; Activity (Oryctolagus cuniculus [15]): Non-toxic; Cmax [16]: 0.011 µM; Vd [17]: 0.9 L/kg; concentration at 5 min [18]: 72 µM; bioavailability [19]: 1%; Activity (Oryctolagus cuniculus [20]): 6% |
| CCOC(=O)N[C@H]1CC[C@](CNC2=NS(=O)(=O)c3cccc(OC)c32)(c2ccccc2)CC1 | – | 55% | 19% | 7.26 | – | – |
| COc1cccc2c1C(NC[C@]1(c3ccccc3)CC[C@H](OC(=O)NCCO)CC1)=NS2(=O)=O | – | – | – | < 5.00 | 27% | – |
| COc1cccc2c1C(NC[C@]1(c3ccccc3)CC[C@H](OC(=O)N(C)CCN(C)C)CC1)=NS2(=O)=O | – | – | – | < 5.00 | 4% | – |
| CCS(=O)(=O)N[C@H]1CC[C@](CNC2=NS(=O)(=O)c3cccc(OC)c32)(c2ccccc2)CC1 | 30% | 75% | 67% | 7.22 | – | inhibition at 10 µM (hERG (KCNH2)): 59%; inhibition (Homo sapiens [6]): 14%; inhibition (Homo sapiens [7]): 7% |
| CCN(CC)S(=O)(=O)N[C@H]1CC[C@](CNC2=NS(=O)(=O)c3cccc(OC)c32)(c2ccccc2)CC1 | < 1% | < 1% | < 1% | 7.28 | – | – |
| COc1cccc2c1C(NC[C@]1(c3ccccc3)CC[C@H](n3cnnn3)CC1)=NS2(=O)=O | 56% | 56% | 19% | 7.49 | – | – |
| COc1cccc2snc(NCC(C)(C)c3ccccc3)c12 | – | 13% | – | 7.62 | – | – |
| CCOP(=O)(NC(=O)O[C@H]1CC[C@](CNC2=NS(=O)(=O)c3cccc(OC)c32)(c2ccccc2)CC1)OCC | – | – | – | < 5.00 | 13% | – |
| COc1cccc2c1C(NCC(C)(C)c1ccccc1)=NC2=O | – | 99% | 43% | 7.47 | – | – |
| COc1cccc2c1C(NC[C@]1(c3ccccc3)CC[C@@H](O)CC1)=NS2(=O)=O | 73% | 98% | 73% | < 6.52 | 14% | – |
| COc1cccc2c1C(NC[C@]1(c3ccccc3)CC[C@H](OC(=O)NCCC(F)(F)F)CC1)=NS2(=O)=O | 3% | < 1% | < 1% | 7.05 | – | – |
| CCNC(=O)N[C@H]1CC[C@](CNC2=NS(=O)(=O)c3cccc(OC)c32)(c2ccccc2)CC1 | – | – | – | < 5.00 | 20% | – |
